Assay results as given in ChEMBL document CHEMBL4229377, “Design, synthesis and bioevaluation of 1,2,3,9-tetrahydropyrrolo[2,1-b]quinazoline-1-carboxylic acid derivatives as potent neuroprotective agents” (Eur J Med Chem, 2018).

Columns and labels:
SH-SY5Y [1] = experiment: Neuroprotective activity against NMDA-induced cell damage in human SH-SY5Y cells assessed as cell viability at 0.1 uM preincubated for 6 hrs followed by NMDA addition and measured after 30 mins by MTT assay (reference value: 58.7 +/- 2.3%); type: functional; details: read-out: Activity
SH-SY5Y [2] = experiment: Neuroprotective activity against NMDA-induced cell damage in human SH-SY5Y cells assessed as cell viability at 10 uM preincubated for 6 hrs followed by NMDA addition and measured after 30 mins by MTT assay (reference value: 58.7 +/- 2.3%); type: functional; details: read-out: Activity
SH-SY5Y [3] = experiment: Neuroprotective activity against NMDA-induced cell damage in human SH-SY5Y cells assessed as cell viability at 1 uM preincubated for 6 hrs followed by NMDA addition and measured after 30 mins by MTT assay (reference value: 58.7 +/- 2.3%); type: functional; details: read-out: Activity
SH-SY5Y [4] = experiment: Neuroprotective activity against NMDA-induced cell damage in human SH-SY5Y cells assessed as cell viability at 100 uM preincubated for 6 hrs followed by NMDA addition and measured after 30 mins by MTT assay (reference value: 58.7 +/- 2.3%)
[5] = Half life in human liver microsomes at 10 uM preincubated for 10 mins followed by NADPH addition and measured up to 60 mins; type: ADME, microsome
How it was run: (§1)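 Human liver microsomes were incubated for 60 min with an NADPH regenerating system to derive T1/2 and CL (µL/min/mg). A no-cofactor sample, with buffer replacing NADPH, was run alongside over 60 min to give % parent remaining.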

[6] = Clearance in human liver microsomes at 10 uM preincubated for 10 mins followed by NADPH addition and measured up to 60 mins; type: ADME, microsome; details: read-out: CLH; how it was run: as §1
[7] = Metabolic stability in human liver microsomes assessed as parent compound remaining at 10 uM after 60 mins in absence of NADPH; type: ADME, microsome; details: read-out: Stability; how it was run: as §1

| SMILES | viability at 0.1 µM (SH-SY5Y [1]) | viability at 10 µM (SH-SY5Y [2]) | viability at 1 µM (SH-SY5Y [3]) | Activity (SH-SY5Y [4]) | half-life at 10 µM [5] | microsomal CLint at 10 µM [6] | remaining at 1 h, 10 µM [7] |
| --- | --- | --- | --- | --- | --- | --- | --- |
| O=C(OCc1ccccc1)[C@@H]1CCC2=Nc3ccccc3CN21 | 61% | 66.1% | 65.5% | 57.4% | – | – | – |
| COc1ccc(COC(=O)[C@@H]2CCC3=Nc4ccccc4CN32)cc1 | 61.4% | 65.3% | 64.1% | 63.6% | 1.2 min | 1180 µL/min/mg | 3.2% |
| O=C(NCc1ccc(O)cc1)[C@@H]1CCC2=Nc3ccccc3CN21 | 67.6% | 73.8% | 72% | 70.3% | – | – | – |
| O=C(NCc1ccc(F)cc1)[C@@H]1CCC2=Nc3ccccc3CN21 | 67.1% | 78.9% | 72.6% | 63.2% | – | – | – |
| O=C(NCCc1c[nH]c2ccccc12)[C@@H]1CCC2=Nc3ccccc3CN21 | 66.2% | 80.9% | 72% | 78.2% | – | – | – |
| COc1ccc(CNC(=O)[C@@H]2CCC3=Nc4ccccc4CN32)cc1 | 68.1% | 74.1% | 71.8% | 64.4% | – | – | – |
| O=C(NCc1ccc(F)cc1)[C@@H]1CCC2=Nc3ccc(Br)cc3CN21 | 64.8% | 70.4% | 70.4% | 60.1% | – | – | – |
| O=C(NCCCc1ccccc1)[C@@H]1CCC2=Nc3ccccc3CN21 | 67.2% | 63.4% | 71.2% | 30.3% | – | – | – |
| COc1ccc(CNC(=N)[C@@H]2CCC3=Nc4ccccc4CN32)cc1 | 64.8% | 66.1% | 65.8% | 56.9% | – | – | – |
| O=C(NCc1ccc(F)cc1)[C@H]1CCC2=Nc3ccccc3CN21 | 71.1% | 72.9% | 74.7% | 63.9% | – | – | – |
| O=C(NCCc1ccccc1)[C@@H]1CCC2=Nc3ccccc3CN21 | 73.7% | 80% | 77.6% | 57.5% | – | – | – |
| Cc1ccc(CNC(=O)[C@@H]2CCC3=Nc4ccccc4CN32)cc1 | 66.2% | 72.5% | 73.4% | 54.5% | – | – | – |
| COc1ccc(CCNC(=O)[C@@H]2CCC3=Nc4ccccc4CN32)cc1 | 73% | 75.1% | 81% | 60% | – | – | – |
| COc1ccc(CNC(=O)[C@@H]2CCC3=Nc4ccc(Br)cc4CN32)cc1 | 60.4% | 74.3% | 68.8% | 55.3% | – | – | – |
| O=C(NCCc1ccc(O)cc1)[C@@H]1CCC2=Nc3ccccc3CN21 | 67.7% | 81.4% | 78.1% | 67.8% | – | – | – |
| O=C(Nc1ccc(O)cc1)[C@@H]1CCC2=Nc3ccc(Br)cc3CN21 | 62.9% | 68% | 66.2% | 68.4% | – | – | – |
| O=C(NCCCc1ccccc1)[C@H]1CCC2=Nc3ccccc3CN21 | 62.2% | 70.2% | 71.6% | 42% | – | – | – |
| O=C(Nc1ccc(O)cc1)[C@H]1CCC2=Nc3ccccc3CN21 | 65.6% | 69.6% | 67.2% | 73.3% | – | – | – |
| O=C(Nc1ccc(O)cc1)[C@@H]1CCC2=Nc3ccccc3CN21 | 67.7% | 70.1% | 68.3% | 70.9% | – | – | – |
